ChEMBL document CHEMBL1126705, “16 beta-([18F]fluoro)estrogens: systematic investigation of a new series of fluorine-18-labeled estrogens as potential imaging agents for estrogen-receptor-positive breast tumors” (J Med Chem, 1993)

Legend:
[1] = test system: Rattus norvegicus; assay: Tested in vivo for the biodistribution in rat uterus/blood at 1 hour after intravenous dose of 15 microCi of the drug and 15 micro g of estradiol; type: ADME, organism-based
Outline: (§1)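 Female Sprague-Dawley rats, 25 days old (~40–53 g), ether-anesthetized, given the 18F-labeled estrogen iv via femoral vein in 10% ethanol saline. […] Others were sacrificed by decapitation at 1 or 3 h. Blood and organs were excised, weighed and gamma counted as % injected dose/g, mean ± SD, typically n = 5 (4–6).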

[2] = test system: Rattus norvegicus; assay: Tested in vivo for the biodistribution in rat uterus/muscle after 3 hours following an intravenous dose of 15 microCi of drug in 10%ethanol saline; type: ADME, organism-based, Muscle tissue; outline: as §1
[3] = test system: Rattus norvegicus; assay: Tested in vivo for the biodistribution in rat uterus/muscle at 1 hour after intravenous dose of 15 microCi of the drug and 15 ug of estradiol; type: ADME, organism-based, Muscle tissue; outline: as §1
[4] = test system: Rattus norvegicus; assay: Tested in vivo for the biodistribution in blood of female rat after 3 hours following an intravenous dose of 15 microCi of drug in 10%ethanol saline; type: ADME, organism-based
Outline: (§2)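 Ether-anesthetized 25-day-old female Sprague-Dawley rats (~40–53 g) got the [18F] tracer in 10% ethanol saline via femoral vein. Rats were decapitated at 1 or 3 h, and blood and organs were weighed and gamma-counted. Values are % injected dose/g as mean ± SD, n = 5 per time point.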

[5] = test system: Rattus norvegicus; assay: Tested in vivo for the biodistribution in rat bone at 1 hour after intravenous dose of 15 microCi of drug in 10%ethanol saline; type: ADME, organism-based, Bone element; outline: as §2
[6] = test system: Rattus norvegicus; assay: Tested in vivo for the biodistribution in rat bone at 1 hour after intravenous dose of 15 microCi of the drug and 15 ug of estradiol; type: ADME, organism-based, Bone element
[7] = test system: Rattus norvegicus; assay: Tested in vivo for the biodistribution in rat fat after 3 hours following an intravenous dose of 15 microCi of drug in 10%ethanol saline; type: ADME, organism-based, Adipose tissue; outline: as §2
[8] = test system: Rattus norvegicus; assay: Tested in vivo for the biodistribution in rat ovaries after 3 hours following an intravenous dose of 120 microCi of drug in 10%ethanol saline; type: ADME, organism-based, Female gonad
Outline: (§3)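 Immature (25-day-old) female Sprague-Dawley rats, ether-anesthetized, given the fluorine-18-labeled estrogen by femoral vein injection in 10% ethanol saline. […] Other groups were killed by decapitation at 1 or 3 h. Blood and organs were weighed and gamma-counted. Data are % injected dose/g, mean ± SD, typically n = 5 per group.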

[9] = test system: Rattus norvegicus; assay: Tested in vivo for the biodistribution in rat ovaries at 1 hour after intravenous dose of 15 microCi of the drug and 15 ug of estradiol; type: ADME, organism-based, Female gonad; outline: as §3
[10] = test system: Rattus norvegicus; assay: Tested in vivo for the biodistribution in rat muscle at 1 hour after intravenous dose of 15 microCi of drug in 10%ethanol saline; type: ADME, organism-based, Muscle tissue; outline: as §3
[11] = test system: Rattus norvegicus; assay: Tested in vivo for the biodistribution in rat muscle at 1 hour after intravenous dose of 15 microCi of the drug and 15 ug of estradiol; type: ADME, organism-based, Muscle tissue; outline: as §3
[12] = test system: Rattus norvegicus; assay: Tested in vivo for the biodistribution in rat fat at 1 hour after intravenous dose of 15 microCi of drug in 10%ethanol saline; type: ADME, organism-based, Adipose tissue; outline: as §2
[13] = test system: Rattus norvegicus; assay: Tested in vivo for the biodistribution in rat fat at 1 hour after intravenous dose of 15 microCi of the drug and 15 ug of estradiol; type: ADME, organism-based, Adipose tissue
[14] = test system: Rattus norvegicus; assay: Tested in vivo for the biodistribution in rat thymus after 3 hours following an intravenous dose of 15 microCi of drug in 10%ethanol saline; type: ADME, organism-based; outline: as §3
[15] = test system: Rattus norvegicus; assay: Tested in vivo for the biodistribution in rat thymus at 1 hour after intravenous dose of 15 microCi of drug in 10%ethanol saline; type: ADME, organism-based; outline: as §3
[16] = test system: Rattus norvegicus; assay: Tested in vivo for the biodistribution in rat thymus at 1 hour after intravenous dose of 15 microCi of the drug and 15 micro g of estradiol; type: ADME, organism-based; outline: as §3
[17] = test system: Rattus norvegicus; assay: Tested in vivo for the biodistribution in rat uterus after 3 hours following an intravenous dose of 15 microCi of drug in 10%ethanol saline; type: ADME, organism-based; outline: as §3
[18] = test system: Rattus norvegicus; assay: Tested in vivo for the biodistribution in rat uterus at 1 hour after intravenous dose of 15 microCi of drug in 10%ethanol saline; type: ADME, organism-based; outline: as §1
[19] = test system: Rattus norvegicus; assay: Tested in vivo for the biodistribution in rat uterus at 1 hour after intravenous dose of 15 microCi of the drug and 15 micro g of estradiol; type: ADME, organism-based; outline: as §1
[20] = test system: Rattus norvegicus; assay: Tested in vivo for the biodistribution in rat uterus/blood at 1 hour after intravenous dose of 15 microCi of drug in 10%ethanol saline; type: ADME, organism-based; outline: as §1
[21] = test system: Rattus norvegicus; assay: Tested in vivo for the biodistribution in blood of female rat at 1 hour after intravenous dose of 15 microCi of drug in 10%ethanol saline; type: ADME, organism-based; outline: as §2
[22] = test system: Rattus norvegicus; assay: Tested in vivo for the biodistribution in blood of female rat at 1 hour after intravenous dose of 15 microCi of the drug and 15 u g of estradiol; type: ADME, organism-based
[23] = test system: Rattus norvegicus; assay: Tested in vivo for the biodistribution in rat bone after 3 hours following an intravenous dose of 15 microCi of drug in 10%ethanol saline; type: ADME, organism-based, Bone element; outline: as §2
[24] = test system: Rattus norvegicus; assay: Tested in vivo for the biodistribution in rat kidney at 1 hour after intravenous dose of 15 microCi of drug in 10%ethanol saline; type: ADME, organism-based; outline: as §2
[25] = test system: Rattus norvegicus; assay: Tested in vivo for the biodistribution in rat kidney at 1 hour after intravenous dose of 15 microCi of the drug and 15 u g of estradiol; type: ADME, organism-based
[26] = test system: Rattus norvegicus; assay: Tested in vivo for the biodistribution in rat kidney after 3 hours following an intravenous dose of 15 microCi of drug in 10%ethanol saline; type: ADME, organism-based; outline: as §2
[27] = test system: Rattus norvegicus; assay: Tested in vivo for the biodistribution in rat liver after 3 hours following an intravenous dose of 15 microCi of drug in 10%ethanol saline; type: ADME, organism-based; outline: as §3
[28] = test system: Rattus norvegicus; assay: Tested in vivo for the biodistribution in rat liver at 1 hour after intravenous dose of 15 microCi of the drug and 15 u g of estradiol; type: ADME, organism-based; outline: as §3
[29] = test system: Rattus norvegicus; assay: Tested in vivo for the biodistribution in rat muscle after 3 hours following an intravenous dose of 15 microCi of drug in 10%ethanol saline; type: ADME, organism-based, Muscle tissue; outline: as §3
[30] = Partition coefficient (logP); type: physicochemical; conditions: octanol/water
Outline: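 Octanol/water log P estimated from log k'w measured by reversed-phase HPLC (Minick method) on a C8 silica column.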

[31] = target: T1, Alpha-fetoprotein (Rattus norvegicus) (UniProt P02773); assay: Relative binding affinity for Alphafetoprotein
T1 sequence (whole entry): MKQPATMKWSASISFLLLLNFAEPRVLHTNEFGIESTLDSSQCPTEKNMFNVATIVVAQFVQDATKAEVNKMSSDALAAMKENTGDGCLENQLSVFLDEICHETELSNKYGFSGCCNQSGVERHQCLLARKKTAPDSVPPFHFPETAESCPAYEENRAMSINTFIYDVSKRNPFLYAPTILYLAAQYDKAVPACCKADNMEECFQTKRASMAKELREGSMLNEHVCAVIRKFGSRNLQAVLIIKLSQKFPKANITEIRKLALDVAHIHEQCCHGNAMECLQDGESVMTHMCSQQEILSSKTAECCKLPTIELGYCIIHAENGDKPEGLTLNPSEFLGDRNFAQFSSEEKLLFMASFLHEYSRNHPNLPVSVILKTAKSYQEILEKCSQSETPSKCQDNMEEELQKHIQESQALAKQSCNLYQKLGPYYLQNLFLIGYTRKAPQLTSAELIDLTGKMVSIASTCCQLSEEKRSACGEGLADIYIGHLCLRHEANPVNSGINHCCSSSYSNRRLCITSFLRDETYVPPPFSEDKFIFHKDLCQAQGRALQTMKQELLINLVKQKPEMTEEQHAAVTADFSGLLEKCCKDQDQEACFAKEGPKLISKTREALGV

[32] = target: T2, Sex hormone-binding globulin (Homo sapiens) (UniProt P04278); assay: Relative binding affinity against sex steroid binding protein (SBP)
T2 sequence (whole entry): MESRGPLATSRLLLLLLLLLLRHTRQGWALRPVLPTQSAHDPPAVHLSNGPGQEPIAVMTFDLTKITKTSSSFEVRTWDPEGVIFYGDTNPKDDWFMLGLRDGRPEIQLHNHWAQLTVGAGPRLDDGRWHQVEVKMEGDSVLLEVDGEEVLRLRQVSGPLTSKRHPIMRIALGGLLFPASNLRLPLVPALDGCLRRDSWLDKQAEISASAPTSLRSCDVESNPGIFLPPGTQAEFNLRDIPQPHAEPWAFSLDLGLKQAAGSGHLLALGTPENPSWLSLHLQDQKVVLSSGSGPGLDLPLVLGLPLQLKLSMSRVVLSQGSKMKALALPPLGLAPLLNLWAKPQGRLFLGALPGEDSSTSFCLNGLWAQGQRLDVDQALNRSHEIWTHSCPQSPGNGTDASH

[33] = test system: Rattus norvegicus; assay: Tested in vivo for the biodistribution in rat ovaries at 1 hour after intravenous dose of 15 microCi of drug in 10%ethanol saline; type: ADME, organism-based, Female gonad; outline: as §3
[34] = test system: Rattus norvegicus; assay: Tested in vivo for the biodistribution in rat uterus/muscle at 1 hour after intravenous dose of 15 microCi of drug in 10%ethanol saline; type: ADME, organism-based, Muscle tissue; outline: as §1
[35] = test system: Rattus norvegicus; assay: Tested in vivo for the biodistribution in rat liver at 1 hour after intravenous dose of 15 microCi of drug in 10%ethanol saline; type: ADME, organism-based; outline: as §3
[36] = test system: Rattus norvegicus; assay: Tested in vivo for the biodistribution in rat uterus/blood after 3 hours following an intravenous dose of 15 microCi of drug in 10%ethanol saline; type: ADME, organism-based; outline: as §1
[37] = target: T3, Estrogen receptor (Rattus norvegicus) (UniProt P06211+Q62986)
[38] = target: T3, Estrogen receptor (Rattus norvegicus); remark: listed apart in the source

CC[C@H]1C[C@]2(C)[C@@H](O)[C@@H](F)C[C@H]2[C@@H]2CCc3cc(O)ccc3[C@@H]12
Injected [1]: 6.3% | Injected [2]: 22.88% | Injected [3]: 7.11% | Injected [4]: 0.084% | Injected [5]: 0.889% | Injected [6]: 1.057% | Injected [7]: 1.294% | Injected [8]: 2.742% | Injected [9]: 1.063% | Injected [10]: 0.513% | Injected [11]: 0.189% | Injected [12]: 1.692% | Injected [13]: 1.054% | Injected [14]: 0.453% | Injected [15]: 0.779% | Injected [16]: 0.186% | Injected [17]: 6.89% | Injected [18]: 5.57% | Injected [19]: 1.214% | Injected [20]: 52.37% | Injected [21]: 0.108% | Injected [22]: 0.202% | Injected [23]: 1.077% | Injected [24]: 2.534% | Injected [25]: 1.716% | Injected [26]: 1.413% | Injected [27]: 1.822% | Injected [28]: 3.615% | Injected [29]: 0.307% | logP [30]: 3.72 | relative binding affinity (RBA) [31]: 0.079 | relative binding affinity (RBA) [32]: 0.55 | Injected [33]: 2.991% | Injected [34]: 10.81% | Injected [35]: 2.331% | Injected [36]: 82.19% | NSB [37]: 1.6 | BSI [38]: 158
